Test results from ChEMBL document CHEMBL3779766, “Synthesis and biological evaluation of quinoline analogues of flavones as potential anticancer agents and tubulin polymerization inhibitors” (Eur J Med Chem, 2016).
The source made the active and inactive calls. No cut-off for these calls is given here.

Legend:
[1] = Antiproliferative activity against human MCF7/MX cells assessed as cell viability after 48 hrs by MTT assay; type: functional, cell-based
Method in brief: (§1)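 Cancer cells were seeded at 5×10³ per well in RPMI complete medium. The next day the medium was replaced with a range of test concentrations, with a no-drug RPMI control. Plates ran 48 h at 37 °C, then MTT (4 mg/mL solution) was added for 3 h. Formazan was dissolved in DMSO and absorbance read at 540 nm. Triplicate determinations.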

MCF7 [2] = assay: Antiproliferative activity against human MCF7 cells assessed as cell viability after 48 hrs by MTT assay; type: functional, cell-based; conditions: MCF7, 48 h; method in brief: as §1
A2780 [3] = assay: Antiproliferative activity against cisplatin resistant human A2780 cells assessed as cell viability after 48 hrs by MTT assay; type: functional, cell-based; conditions: A2780, 48 h; method in brief: as §1
A2780 [4] = assay: Antiproliferative activity against human A2780 cells assessed as cell viability after 48 hrs by MTT assay; type: functional, cell-based; conditions: A2780, 48 h; method in brief: as §1
Tubulin (Sus scrofa) [5] = target: T1, Tubulin (Sus scrofa) (UniProt P02554+P02550); assay: Inhibition of porcine brain tubulin polymerization at 100 uM measured for 1 hr by fluorescence assay
T1 sequence (P02550 whole entry, looked up): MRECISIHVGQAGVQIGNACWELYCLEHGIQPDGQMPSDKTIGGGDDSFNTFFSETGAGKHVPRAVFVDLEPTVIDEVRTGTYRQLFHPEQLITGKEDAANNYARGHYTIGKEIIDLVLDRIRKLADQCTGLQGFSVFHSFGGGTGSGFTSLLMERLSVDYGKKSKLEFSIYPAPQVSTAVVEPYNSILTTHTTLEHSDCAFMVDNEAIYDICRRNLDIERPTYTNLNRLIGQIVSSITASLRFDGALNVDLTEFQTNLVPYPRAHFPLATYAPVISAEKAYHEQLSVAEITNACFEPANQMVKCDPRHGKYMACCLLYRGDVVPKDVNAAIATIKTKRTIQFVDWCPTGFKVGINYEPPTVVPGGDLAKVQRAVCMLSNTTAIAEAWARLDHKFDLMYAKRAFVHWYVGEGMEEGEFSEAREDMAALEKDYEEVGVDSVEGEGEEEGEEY
T1 sequence (P02554 whole entry, looked up): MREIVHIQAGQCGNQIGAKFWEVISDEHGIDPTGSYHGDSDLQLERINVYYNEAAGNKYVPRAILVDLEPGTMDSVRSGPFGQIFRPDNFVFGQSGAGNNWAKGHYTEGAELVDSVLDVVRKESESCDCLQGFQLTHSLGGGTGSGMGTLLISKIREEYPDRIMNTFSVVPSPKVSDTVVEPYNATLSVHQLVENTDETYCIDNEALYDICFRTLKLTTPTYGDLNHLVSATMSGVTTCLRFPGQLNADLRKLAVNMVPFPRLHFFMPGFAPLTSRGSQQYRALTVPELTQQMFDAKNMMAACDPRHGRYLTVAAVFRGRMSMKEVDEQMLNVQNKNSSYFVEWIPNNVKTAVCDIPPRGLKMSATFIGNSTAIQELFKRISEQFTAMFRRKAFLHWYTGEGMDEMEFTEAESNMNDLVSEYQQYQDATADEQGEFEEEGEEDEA
Method in brief: (§2)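 Polymerization was tracked by a fluorescent reporter incorporating into microtubules (ex 360/em 420 nm) every 1 min for 1 h. Controls were paclitaxel 3 µM (stabilizer) and CA-4 10 µM (destabilizer).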

Tubulin (Sus scrofa) [6] = target: T1, Tubulin (Sus scrofa); assay: Inhibition of porcine brain tubulin polymerization at 50 uM measured for 1 hr by fluorescence assay; method in brief: as §2
A2780 [7] = assay: Cell cycle arrest in human A2780 cells assessed as accumulation at G2/M phase at 3 uM after 24 hrs by propidium iodide staining based flow cytometry (reference value: 12.71%); type: functional
Tubulin (Sus scrofa) [8] = target: T1, Tubulin (Sus scrofa); conditions: 10 uM
A2780 [9] = assay: Cell cycle arrest in cisplatin resistant human A2780 cells assessed as accumulation at G2/M phase at 3 uM after 24 hrs by propidium iodide staining based flow cytometry (reference value: 19.63%); type: functional
MCF7 [10] = assay: Cell cycle arrest in human MCF7 cells assessed as accumulation at G2/M phase at 3 uM after 72 hrs by propidium iodide staining based flow cytometry (reference value: 6.18%); type: functional
[11] = Cell cycle arrest in human MCF7/MX cells assessed as accumulation at G2/M phase at 3 uM after 72 hrs by propidium iodide staining based flow cytometry (reference value: 5.68%); type: functional
A2780 [12] = assay: Cell cycle arrest in human A2780 cells assessed as accumulation at G2/M phase at 100 uM after 24 hrs by propidium iodide staining based flow cytometry (reference value: 12.71%); type: functional
MCF7 [13] = assay: Cell cycle arrest in human MCF7 cells assessed as accumulation at G2/M phase at 100 uM after 72 hrs by propidium iodide staining based flow cytometry (reference value: 6.18%); type: functional
[14] = Cell cycle arrest in human MCF7/MX cells assessed as accumulation at G2/M phase at 100 uM after 72 hrs by propidium iodide staining based flow cytometry (reference value: 5.68%); type: functional
A2780 [15] = assay: Cell cycle arrest in cisplatin resistant human A2780 cells assessed as accumulation at G2/M phase at 100 uM after 24 hrs by propidium iodide staining based flow cytometry (reference value: 19.63%); type: functional
MCF7 [16] = assay: Cell cycle arrest in human MCF7 cells assessed as accumulation at G2/M phase at 50 uM after 72 hrs by propidium iodide staining based flow cytometry (reference value: 6.18%); type: functional
A2780 [17] = assay: Cell cycle arrest in human A2780 cells assessed as accumulation at G2/M phase at 50 uM after 24 hrs by propidium iodide staining based flow cytometry (reference value: 12.71%); type: functional
A2780 [18] = assay: Induction of apoptosis in human A2780 cells assessed as accumulation at sub G1 phase at 50 uM after 72 hrs by propidium iodide staining based flow cytometry; type: functional, cell-based
Method in brief: (§3)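 2.5×10⁵ cells were seeded in 6-well plates for 24 h, then treated for 72 h alongside a vehicle control (0.05% DMSO). Cells were ethanol-fixed (70%), then incubated 0.5 h at 37 °C with RNase A (1 mg/mL) plus propidium iodide. Flow cytometry (FL2) gave the percentage of cells in the sub-G1 region as the apoptotic fraction.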

MCF7 [19] = assay: Induction of apoptosis in human MCF7 cells assessed as accumulation at sub G1 phase at 50 uM after 72 hrs by propidium iodide staining based flow cytometry; type: functional, cell-based; method in brief: as §3
A2780 [20] = assay: Cell cycle arrest in cisplatin resistant human A2780 cells assessed as accumulation at G2/M phase at 50 uM after 24 hrs by propidium iodide staining based flow cytometry (reference value: 19.63%); type: functional
A2780 [21] = assay: Induction of apoptosis in cisplatin resistant human A2780 cells assessed as accumulation at sub G1 phase at 50 uM after 72 hrs by propidium iodide staining based flow cytometry; type: functional, cell-based; method in brief: as §3
MCF7/MX = assay: Induction of apoptosis in human MCF7/MX cells assessed as accumulation at sub G1 phase at 50 uM after 72 hrs by propidium iodide staining based flow cytometry; type: functional, cell-based; method in brief: as §3
[22] = Cell cycle arrest in human MCF7/MX cells assessed as accumulation at G2/M phase at 50 uM after 72 hrs by propidium iodide staining based flow cytometry (reference value: 5.68%); type: functional

Structure (SMILES) | IC50 (MCF7 [2]) [µM] | IC50 (A2780 [3]) [µM] | IC50 (A2780 [4]) [µM] | IC50 [1] [µM] | further results
COc1cc(-c2cc(C(=O)O)c3c(OC)c(OC)c(OC)cc3n2)ccc1O | > 100 | > 100 | > 100 | > 100 | inhibition (Tubulin (Sus scrofa) [5]): Active
COc1ccc(-c2cc(C(=O)O)c3c(OC)c(OC)c(OC)cc3n2)cc1OC | > 100 | > 100 | > 100 | > 100 | –
COc1cc(-c2cc(CO)c3c(OC)c(OC)c(OC)cc3n2)ccc1O | 49.7 | 52.2 | 9.19 | 53.9 | –
COc1ccc(-c2cc(CO)c3c(OC)c(OC)c(OC)cc3n2)cc1 | 16.4 | 28.4 | 8.04 | 39.8 | inhibition (Tubulin (Sus scrofa) [6]): Active
COc1ccc(-c2cc(CO)c3c(OC)c(OC)c(OC)cc3n2)cc1O | 59.5 | 43.3 | 29.6 | 21.5 | inhibition (Tubulin (Sus scrofa) [6]): Active
COc1ccc(/C=C\c2cc(OC)c(OC)c(OC)c2)cc1O [COMBRETASTATIN A4] | 1.23 | 2.95 | 2.84 | 2.97 | Activity (A2780 [7]): 78.38%; inhibition (Tubulin (Sus scrofa) [8]): Active; Activity (A2780 [9]): 25.41%; Activity (MCF7 [10]): 80.09%; Activity [11]: 43.2%
COc1cc2nc(-c3cccc(O)c3)cc(C(=O)O)c2c(OC)c1OC | > 100 | > 100 | > 100 | > 100 | –
COc1ccc(-c2cc(C(=O)O)c3c(OC)c(OC)c(OC)cc3n2)cc1 | > 100 | > 100 | > 100 | > 100 | inhibition (Tubulin (Sus scrofa) [5]): Active
COc1cc2nc(-c3ccc(O)cc3O)cc(C(=O)O)c2c(OC)c1OC | > 100 | > 100 | > 100 | > 100 | inhibition (Tubulin (Sus scrofa) [5]): Active
COc1cc(-c2cc(CO)c3c(OC)c(OC)c(OC)cc3n2)cc(OC)c1OC | 16.3 | 8.15 | 11.4 | 14.1 | Activity (MCF7 [16]): 79.59%; Activity (A2780 [17]): 79.59%; Activity (A2780 [18]): Active; Activity (MCF7 [19]): Active; Activity (A2780 [20]): 62.31%; inhibition (Tubulin (Sus scrofa) [6]): Active; Activity (A2780 [21]): Active; Activity (MCF7/MX): Active; Activity [22]: 44.8%

Now from value to molecule, other results behind:

IC50 (MCF7 [2]) [µM] | IC50 (A2780 [3]) [µM] | IC50 (A2780 [4]) [µM] | Structure (SMILES) | IC50 [1] [µM] | further results
> 100 | > 100 | > 100 | COc1cc(-c2cc(C(=O)O)c3c(OC)c(OC)c(OC)cc3n2)cc(OC)c1OC | > 100 | –
> 100 | > 100 | > 100 | COc1cc2nc(-c3ccc(O)cc3)cc(C(=O)O)c2c(OC)c1OC | > 100 | –
60.7 | 23.1 | 7.98 | COc1ccc(-c2cc(CO)c3c(OC)c(OC)c(OC)cc3n2)cc1OC | 37.1 | inhibition (Tubulin (Sus scrofa) [6]): Active
56.3 | > 100 | 38.7 | COc1ccc(-c2cc(C(=O)O)c3c(OC)c(OC)c(OC)cc3n2)cc1O | 98.5 | Activity (A2780 [12]): 62.15%; inhibition (Tubulin (Sus scrofa) [5]): inactive; Activity (MCF7 [13]): 8%; Activity [14]: 3.74%; Activity (A2780 [15]): 43.12%
